Experimental data published in ChEMBL document CHEMBL1255475, “Mutant prevention concentrations of four carbapenems against gram-negative rods” (2010).
Converted amounts (≈) assume the structure as drawn.

Assays:
Assay type in all cases: functional
Escherichia coli [1] = assay: Antibacterial activity against beta-lactamase-positive ESBL-positive Escherichia coli E458 incubated up to 7 days by agar dilution method; details: E458, 168 h
Summary of the method: (§1)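 MIC by CLSI agar dilution, with quality-control strains in each run. Beta-lactamase status was set by 30 μg cefazolin Kirby-Bauer disk diffusion. ESBL status was set by cefotaxime and ceftazidime disks (30 μg) with and without clavulanic acid (10 μg).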

Klebsiella pneumoniae [2] = assay: Antibacterial activity against beta-lactamase-positive ESBL-negative Klebsiella pneumoniae E507 assessed as mutant prevention concentration after overnight incubation
Summary of the method: (§2)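 Overnight growth on blood trypticase soy agar (35°C, air) was resuspended in 0.9% saline and counted on drug-free Mueller-Hinton agar. […] Colonies were retested by agar dilution to confirm mutants. MPC was the lowest concentration preventing resistant-mutant growth.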

Escherichia coli [3] = assay: Antibacterial activity against beta-lactamase-positive ESBL-positive Escherichia coli E450 assessed as mutant prevention concentration after overnight incubation; summary of the method: as §2
Klebsiella pneumoniae [4] = assay: Antibacterial activity against beta-lactamase-positive ESBL-negative Klebsiella pneumoniae E477 incubated up to 7 days by agar dilution method; details: E477, 168 h
Escherichia coli [5] = assay: Antibacterial activity against beta-lactamase-positive ESBL-negative Escherichia coli E484 incubated up to 7 days by agar dilution method; details: E484, 168 h
Escherichia coli [6] = assay: Antibacterial activity against beta-lactamase-positive ESBL-negative Escherichia coli E483 assessed as mutant prevention concentration after overnight incubation; summary of the method: as §2
Escherichia coli [7] = assay: Antibacterial activity against beta-lactamase-negative Escherichia coli E408 assessed as mutant prevention concentration after overnight incubation
Escherichia coli [8] = assay: Antibacterial activity against beta-lactamase-positive ESBL-positive Escherichia coli E446 incubated up to 7 days by agar dilution method; details: E446, 168 h; summary of the method: as §1
Escherichia coli [9] = assay: Antibacterial activity against beta-lactamase-positive ESBL-negative Escherichia coli E483 […] by agar dilution method
Klebsiella pneumoniae [10] = assay: Antibacterial activity against beta-lactamase-positive ESBL-negative Klebsiella pneumoniae E474 assessed as mutant prevention concentration after overnight incubation; summary of the method: as §2
Escherichia coli [11] = assay: Antibacterial activity against beta-lactamase-negative Escherichia coli E347 assessed as mutant prevention concentration after overnight incubation
Escherichia coli [12] = assay: Antibacterial activity against beta-lactamase-negative Escherichia coli E350 assessed as mutant prevention concentration after overnight incubation
Klebsiella pneumoniae [13] = assay: Antibacterial activity against beta-lactamase-negative Klebsiella pneumoniae E361 incubated up to 7 days by agar dilution method; details: E361, 168 h
Escherichia coli [14] = assay: Antibacterial activity against beta-lactamase-negative Escherichia coli E347 incubated up to 7 days by agar dilution method; details: E347, 168 h
Klebsiella pneumoniae [15] = assay: Antibacterial activity against beta-lactamase-positive ESBL-positive Klebsiella pneumoniae E478 assessed as mutant prevention concentration after overnight incubation; summary of the method: as §2
Klebsiella pneumoniae [16] = assay: Antibacterial activity against beta-lactamase-negative Klebsiella pneumoniae E358 incubated up to 7 days by agar dilution method; details: E358, 168 h
Klebsiella pneumoniae [17] = assay: Antibacterial activity against beta-lactamase-negative Klebsiella pneumoniae E419 incubated up to 7 days by agar dilution method; details: E419, 168 h
Escherichia coli [18] = assay: Antibacterial activity against beta-lactamase-positive ESBL-positive Escherichia coli E452 assessed as mutant prevention concentration after overnight incubation; summary of the method: as §2
Escherichia coli [19] = assay: Antibacterial activity against beta-lactamase-positive ESBL-negative Escherichia coli E430 assessed as mutant prevention concentration after overnight incubation; summary of the method: as §2
Klebsiella pneumoniae [20] = assay: Antibacterial activity against beta-lactamase-positive ESBL-negative Klebsiella pneumoniae E472 incubated up to 7 days by agar dilution method; details: E472, 168 h
Klebsiella pneumoniae [21] = assay: Antibacterial activity against beta-lactamase-positive ESBL-negative Klebsiella pneumoniae E479 assessed as mutant prevention concentration after overnight incubation; summary of the method: as §2
Klebsiella pneumoniae [22] = assay: Antibacterial activity against beta-lactamase-positive ESBL-negative Klebsiella pneumoniae E480 assessed as mutant prevention concentration after overnight incubation; summary of the method: as §2
Klebsiella pneumoniae [23] = assay: Antibacterial activity against beta-lactamase-negative Klebsiella pneumoniae E361 assessed as mutant prevention concentration after overnight incubation
Klebsiella pneumoniae [24] = assay: Antibacterial activity against beta-lactamase-positive ESBL-negative Klebsiella pneumoniae E511 incubated up to 7 days by agar dilution method; details: E511, 168 h
Klebsiella pneumoniae [25] = assay: Antibacterial activity against beta-lactamase-negative Klebsiella pneumoniae E357 incubated up to 7 days by agar dilution method; details: E357, 168 h
Escherichia coli [26] = assay: Antibacterial activity against beta-lactamase-positive ESBL-negative Escherichia coli E484 assessed as mutant prevention concentration after overnight incubation; summary of the method: as §2
Klebsiella pneumoniae [27] = assay: Antibacterial activity against beta-lactamase-negative Klebsiella pneumoniae E418 assessed as mutant prevention concentration after overnight incubation; summary of the method: as §2
Escherichia coli [28] = assay: Antibacterial activity against beta-lactamase-positive ESBL-positive Escherichia coli E450 incubated up to 7 days by agar dilution method; details: E450, 168 h; summary of the method: as §1
Escherichia coli [29] = assay: Antibacterial activity against beta-lactamase-positive ESBL-positive Escherichia coli E446 assessed as mutant prevention concentration after overnight incubation; summary of the method: as §2
Escherichia coli [30] = assay: Antibacterial activity against beta-lactamase-negative Escherichia coli E409 assessed as mutant prevention concentration after overnight incubation
Klebsiella pneumoniae [31] = assay: Antibacterial activity against beta-lactamase-negative Klebsiella pneumoniae E359 assessed as mutant prevention concentration after overnight incubation
Pseudomonas aeruginosa [32] = assay: Antibacterial activity against Pseudomonas aeruginosa P376 assessed as mutant prevention concentration after overnight incubation
Pseudomonas aeruginosa [33] = assay: Antibacterial activity against Pseudomonas aeruginosa P349 assessed as mutant prevention concentration after overnight incubation
Acinetobacter baumannii [34] = assay: Antibacterial activity against Acinetobacter baumannii A912 assessed as mutant prevention concentration after overnight incubation
Acinetobacter baumannii [35] = assay: Antibacterial activity against Acinetobacter baumannii A850 assessed as mutant prevention concentration after overnight incubation
Pseudomonas aeruginosa [36] = assay: Antibacterial activity against Pseudomonas aeruginosa P356 assessed as mutant prevention concentration after overnight incubation
Pseudomonas aeruginosa [37] = assay: Antibacterial activity against Pseudomonas aeruginosa P335 assessed as mutant prevention concentration after overnight incubation
Acinetobacter baumannii [38] = assay: Antibacterial activity against Acinetobacter baumannii A903 assessed as mutant prevention concentration after overnight incubation
Acinetobacter baumannii [39] = assay: Antibacterial activity against Acinetobacter baumannii A929 assessed as mutant prevention concentration after overnight incubation
Pseudomonas aeruginosa [40] = assay: Antibacterial activity against Pseudomonas aeruginosa P328 assessed as mutant prevention concentration after overnight incubation
Pseudomonas aeruginosa [41] = assay: Antibacterial activity against Pseudomonas aeruginosa P337 assessed as mutant prevention concentration after overnight incubation
Acinetobacter baumannii [42] = assay: Antibacterial activity against Acinetobacter baumannii A885 assessed as mutant prevention concentration after overnight incubation
Acinetobacter baumannii [43] = assay: Antibacterial activity against Acinetobacter baumannii A848 assessed as mutant prevention concentration after overnight incubation
Acinetobacter baumannii [44] = assay: Antibacterial activity against Acinetobacter baumannii A898 assessed as mutant prevention concentration after overnight incubation
Pseudomonas aeruginosa [45] = assay: Antibacterial activity against Pseudomonas aeruginosa P327 assessed as mutant prevention concentration after overnight incubation
Pseudomonas aeruginosa [46] = assay: Antibacterial activity against Pseudomonas aeruginosa P338 assessed as mutant prevention concentration after overnight incubation
Acinetobacter baumannii [47] = assay: Antibacterial activity against Acinetobacter baumannii A894 assessed as mutant prevention concentration after overnight incubation
Pseudomonas aeruginosa [48] = assay: Antibacterial activity against Pseudomonas aeruginosa P353 assessed as mutant prevention concentration after overnight incubation

## C[C@@H](O)[C@H]1C(=O)N2C(C(=O)O)=C(S[C@@H]3CN[C@H](C(=O)Nc4cccc(C(=O)O)c4)C3)[C@H](C)[C@H]12
Escherichia coli [1]
  MIC: 0.03 µg/mL (≈ 0.0631 µM)
Klebsiella pneumoniae [2]
  MPC: 64 µg/mL
Escherichia coli [3]
  MPC: 1 µg/mL
Klebsiella pneumoniae [4]
  MIC: 8 µg/mL (≈ 16.8 µM)
Escherichia coli [5]
  MIC: 8 µg/mL (≈ 16.8 µM)
Escherichia coli [6]
  MPC: 64 µg/mL
Escherichia coli [7]
  MPC: 0.06 µg/mL
Escherichia coli [8]
  MIC: 0.25 µg/mL (≈ 0.526 µM)
Escherichia coli [9]
  MIC: 4 µg/mL (≈ 8.41 µM)
Klebsiella pneumoniae [10]
  MPC: 32 µg/mL
Escherichia coli [11]
  MPC: 0.03 µg/mL
Escherichia coli [12]
  MPC: 0.03 µg/mL
Klebsiella pneumoniae [13]
  MIC: 0.016 µg/mL (≈ 0.0336 µM)
Escherichia coli [14]
  MIC: 0.008 µg/mL (≈ 0.0168 µM)
Klebsiella pneumoniae [15]
  MPC: 16 µg/mL
Klebsiella pneumoniae [16]
  MIC: 0.008 µg/mL (≈ 0.0168 µM)
Klebsiella pneumoniae [17]
  MIC: 0.016 µg/mL (≈ 0.0336 µM)
Escherichia coli [18]
  MPC: 0.25 µg/mL
Escherichia coli [19]
  MPC: >0.5 µg/mL
Klebsiella pneumoniae [20]
  MIC: 8 µg/mL (≈ 16.8 µM)
Klebsiella pneumoniae [21]
  MPC: 64 µg/mL
Klebsiella pneumoniae [22]
  MPC: 32 µg/mL
Klebsiella pneumoniae [23]
  MPC: 0.06 µg/mL
Klebsiella pneumoniae [24]
  MIC: 8 µg/mL (≈ 16.8 µM)
Klebsiella pneumoniae [25]
  MIC: 0.008 µg/mL (≈ 0.0168 µM)
Escherichia coli [26]
  MPC: 128 µg/mL
Klebsiella pneumoniae [27]
  MPC: 0.125 µg/mL
Escherichia coli [28]
  MIC: 0.03 µg/mL (≈ 0.0631 µM)
Escherichia coli [29]
  MPC: 1 µg/mL
Escherichia coli [30]
  MPC: 0.125 µg/mL
Klebsiella pneumoniae [31]
  MPC: 0.03 µg/mL

## C[C@@H](O)[C@H]1C(=O)N2C(C(=O)O)=C(S[C@@H]3CN[C@H](CNS(N)(=O)=O)C3)[C@H](C)[C@H]12 [DORIPENEM]
Escherichia coli [1]
  MIC: 0.03 µg/mL (≈ 0.0713 µM)
Klebsiella pneumoniae [2]
  MPC: >64 µg/mL
Escherichia coli [3]
  MPC: 0.125 µg/mL
Klebsiella pneumoniae [4]
  MIC: 2 µg/mL (≈ 4.76 µM)
Escherichia coli [5]
  MIC: 2 µg/mL (≈ 4.76 µM)
Pseudomonas aeruginosa [32]
  MPC: 16 µg/mL
Escherichia coli [6]
  MPC: 2 µg/mL
Escherichia coli [7]
  MPC: 0.06 µg/mL
Pseudomonas aeruginosa [33]
  MPC: 8 µg/mL
Escherichia coli [8]
  MIC: 0.06 µg/mL (≈ 0.143 µM)
Escherichia coli [9]
  MIC: 0.25 µg/mL (≈ 0.595 µM)
Acinetobacter baumannii [34]
  MPC: 8 µg/mL
Klebsiella pneumoniae [10]
  MPC: 32 µg/mL
Acinetobacter baumannii [35]
  MPC: 8 µg/mL
Escherichia coli [11]
  MPC: 0.06 µg/mL
Escherichia coli [12]
  MPC: 0.125 µg/mL
Klebsiella pneumoniae [13]
  MIC: 0.06 µg/mL (≈ 0.143 µM)
Escherichia coli [14]
  MIC: 0.03 µg/mL (≈ 0.0713 µM)
Klebsiella pneumoniae [15]
  MPC: >64 µg/mL
Pseudomonas aeruginosa [36]
  MPC: >4 µg/mL
Klebsiella pneumoniae [16]
  MIC: 0.06 µg/mL (≈ 0.143 µM)
Pseudomonas aeruginosa [37]
  MPC: 16 µg/mL
Acinetobacter baumannii [38]
  MPC: 4 µg/mL
Klebsiella pneumoniae [17]
  MIC: 0.125 µg/mL (≈ 0.297 µM)
Acinetobacter baumannii [39]
  MPC: 4 µg/mL
Escherichia coli [18]
  MPC: 0.125 µg/mL
Escherichia coli [19]
  MPC: 0.125 µg/mL
Klebsiella pneumoniae [20]
  MIC: 2 µg/mL (≈ 4.76 µM)
Klebsiella pneumoniae [21]
  MPC: >64 µg/mL
Pseudomonas aeruginosa [40]
  MPC: 4 µg/mL
Klebsiella pneumoniae [22]
  MPC: 8 µg/mL
Klebsiella pneumoniae [23]
  MPC: 0.125 µg/mL
Klebsiella pneumoniae [24]
  MIC: 2 µg/mL (≈ 4.76 µM)
Klebsiella pneumoniae [25]
  MIC: 0.06 µg/mL (≈ 0.143 µM)
Escherichia coli [26]
  MPC: 8 µg/mL
Klebsiella pneumoniae [27]
  MPC: 0.25 µg/mL
Pseudomonas aeruginosa [41]
  MPC: 8 µg/mL
Escherichia coli [28]
  MIC: 0.03 µg/mL (≈ 0.0713 µM)
Acinetobacter baumannii [42]
  MPC: 8 µg/mL
Acinetobacter baumannii [43]
  MPC: 16 µg/mL
Escherichia coli [29]
  MPC: 0.125 µg/mL
Acinetobacter baumannii [44]
  MPC: 4 µg/mL
Pseudomonas aeruginosa [45]
  MPC: 4 µg/mL
Escherichia coli [30]
  MPC: 0.125 µg/mL
Pseudomonas aeruginosa [46]
  MPC: 4 µg/mL
Acinetobacter baumannii [47]
  MPC: 2 µg/mL
Klebsiella pneumoniae [31]
  MPC: 0.125 µg/mL
Pseudomonas aeruginosa [48]
  MPC: 2 µg/mL
